From ChEMBL document CHEMBL1681788, “Effect of structural modification in the amine portion of substituted aminobutyl-benzamides as ligands for binding σ1 and σ2 receptors” (Bioorg Med Chem, 2011)

Assays:
[1] = Displacement of [3H]ditolylguanidine from sigma2 receptor in guinea pig brain membrane; format: cell membranes, Cavia porcellus
Procedure, shortened: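 [3H]DTG competition binding with 500 nM (+)-PTZ present to mask σ1 sites, on fresh-frozen male English Hartley guinea pig brain membranes. Duplicate wells, four repeats. Compound stocks were 10^-3 M in acidified 1% EtOH/water.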

[2] = system: sigma1/sigma2 receptors (Cavia porcellus); test: Selectivity ratio, ratio of Ki for guinea pig sigma1 receptor to Ki for guinea pig sigma2 receptor
[3] = target: Sigma non-opioid intracellular receptor 1 (Cavia porcellus, UniProt Q60492); test: Displacement of [3H]-(+)-pentazocine from Sigma1-receptor in guinea pig brain membrane; format: cell membranes
Procedure, shortened: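 Competition binding with [3H](+)-PTZ as radioligand on membranes from fresh-frozen male English Hartley guinea pig brain. Duplicates, repeated four times. Test compounds came from 10^-3 M stocks in acidified 1% EtOH/water.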

[4] = Chemical stability of the compound assessed as compound remaining after 44 hrs by HPLC analysis; format: physicochemical; details: read-out: Activity
Procedure, shortened: (§1)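 Compounds held at 10^-3 M in aqueous stock buffer of 1% EtOH with AcOH: 2.5% AcOH generally, 0.1% AcOH for the HCl and oxalate salts. Stored in stock buffer, then purity analysed by analytical HPLC at the stated time point (16 h, 44 h or 25 days).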

[5] = Chemical stability of the compound assessed as compound remaining after 16 hrs by HPLC analysis; format: physicochemical; details: read-out: Activity; procedure, shortened: as §1
[6] = Chemical stability of the compound assessed as decomposition after 25 days by HPLC analysis; format: physicochemical; details: 600 h; procedure, shortened: as §1

Sequence of Sigma non-opioid intracellular receptor 1 (Q60492 whole entry): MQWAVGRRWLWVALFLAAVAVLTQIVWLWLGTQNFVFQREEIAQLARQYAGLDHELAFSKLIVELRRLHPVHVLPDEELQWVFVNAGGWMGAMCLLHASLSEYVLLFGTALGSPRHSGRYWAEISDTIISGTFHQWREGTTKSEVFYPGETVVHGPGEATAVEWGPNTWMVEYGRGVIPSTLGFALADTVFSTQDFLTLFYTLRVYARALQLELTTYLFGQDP

Row | SMILES | Ki [1] [nM] | Ratio Ki [2] | Ki [3] [nM] | remaining at 44 h [4] [%] | remaining at 16 h [5] [%] | Stability [6]
1 | COc1ccc(CCN2CCN(CCCc3ccccc3)CC2)cc1OC [[11C]SA4503] | 89.5 |  |  |  |  | 
2 | COc1ccc(CCN(C)CCCCNC(=O)c2cc(Br)cc(OC)c2OC)cc1OC | 2130 |  |  |  |  | 
3 | COc1cc2c(cc1OC)CN(CCCCNC(=O)c1cc(Br)cc(OC)c1OC)CCC2 | 315 | 6.58 | 2070 |  |  | 
4 | COc1cc2c(cc1OC)CCN(CCCCNC(=O)c1cc(Br)cc(OC)c1OC)CC2 | 734 | 8.5 | 5070 |  |  | 
5 | COc1cc2c(cc1OC)CN(CCCCNC(=O)c1cc(Br)cc(OC)c1OC)CC2 | 2.7 |  |  |  |  | 
6 | COc1cc2c(cc1OC)N(CCCCNC(=O)c1cc(Br)cc(OC)c1OC)CCC2 | 5820 | 0.77 | 4500 | 38 | 90 | 
7 | COc1cc2c(cc1OC)N(CCCCNC(=O)c1cc(Br)cc(OC)c1OC)CC2 | 9680 | 0.47 | 4520 |  | 86 | Unstable
8 | COc1ccc(CCNCCCCNC(=O)c2cc(Br)cc(OC)c2OC)cc1OC | 4620 | 0.2 |  |  |  | 
9 | COc1cc2c(cc1OC)CN(CCCCNC(=O)c1cc(Br)cc(OC)c1OC)C2 | 0.82 | 1760 | 1440 |  |  | 
10 | COc1cc2c(cc1OC)N(CCCCNC(=O)c1cc(Br)cc(OC)c1OC)CCCC2 | 8960 |  | 2560 |  |  | 
